# Source: ChEMBL document CHEMBL3813671, “Unexpected Discovery of Dichloroacetate Derived Adenosine Triphosphate Competitors Targeting Pyruvate Dehydrogenase Kinase To Inhibit Cancer Proliferation” (J Med Chem, 2016)
# The source made the active and inactive calls. No cut-off for these calls is given here.
# Tests used:
# MCF7 [1] = assay: Reversal of hyperpolarized mitochondrial membrane potential in human MCF7 cells assessed as cells with vital and intact mitochondrial membranes at 20 uM after 12 hrs by JC1 staining-based flow cytometric analysis; type: functional
# Summary of the method: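 MCF-7 cells treated 12 h (5, 10 or 20 µM), then stained with JC-1. Depolarization read as the ratio of green J-monomer to red J-aggregate fluorescence.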
# MCF7 [2] = assay: Reversal of hyperpolarized mitochondrial membrane potential in human MCF7 cells assessed as cells with vital and intact mitochondrial membranes at 10 mM after 12 hrs by JC1 staining-based flow cytometric analysis; type: functional
# Summary of the method: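 MCF-7 treated 12 h, then stained with JC-1. Mitochondrial potential read as the ratio of green J-monomer to red J-aggregate fluorescence, where a higher ratio marks depolarization. P < 0.05 computed against the […] DCA-treated group.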
# A549 [3] = assay: Cytotoxicity against human A549 cells assessed as growth inhibition after 72 hrs by MTT assay; type: functional, cell-based; conditions: A549, 72 h
# MCF7 [4] = assay: Cytotoxicity against human MCF7 cells assessed as growth inhibition after 72 hrs by MTT assay; type: functional, cell-based; conditions: MCF7, 72 h
# [5] = Cytotoxicity against human MCF10A cells assessed as growth inhibition at 20 uM after 72 hrs by MTT assay relative to control; type: cell-based, MCF-10A; conditions: read-out: GI
# [6] = Cytotoxicity against human MCF10A cells assessed as growth inhibition at 10 mM after 72 hrs by MTT assay relative to control; type: cell-based, MCF-10A; conditions: read-out: GI
# MCF7 [7] = assay: Induction of apoptosis in human MCF7 assessed as early apoptotic cells at 10 mM after 10 hrs by FITC-annexin V/propidium iodide staining-based flow cytometric analysis (reference value: 2.38%); type: functional
# MCF7 [8] = assay: Induction of apoptosis in human MCF7 assessed as late apoptotic cells at 10 mM after 10 hrs by FITC-annexin V/propidium iodide staining-based flow cytometric analysis (reference value: 1.95%); type: functional
# MCF7 [9] = assay: Induction of apoptosis in human MCF7 assessed as necrotic cells at 10 mM after 10 hrs by FITC-annexin V/propidium iodide staining-based flow cytometric analysis (reference value: 1.86%); type: functional
# MCF7 [10] = assay: Induction of apoptosis in human MCF7 assessed as viable cells at 10 mM after 10 hrs by FITC-annexin V/propidium iodide staining-based flow cytometric analysis (reference value: 93.8%); type: functional; conditions: MCF7, 10 h, read-out: Activity
# Sus scrofa [11] = species: Sus scrofa; assay: Activation of pig heart PDC assessed as production of NADH at 10 mM in presence of ATP
# Summary of the method: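 Pig PDC with its intrinsic PDKs preincubated 40 min at 37 °C at 80 µg/ml in Mops buffer pH 7.20 with acetyl-CoA, NADH, NaF. Kinase step run 3 min at 37 °C after 2.2-fold dilution into buffer with 55 µM ADP and 100 µM ATP, stopped with ADP/pyruvate. Residual PDC activity read as NADH at 340 nm in Tris pH 7.8 with NAD+, pyruvate, CoA, thiamine pyrophosphate.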
# [12] = target: T1, [Pyruvate dehydrogenase (acetyl-transferring)] kinase isozyme 1, mitochondrial (Homo sapiens, UniProt Q15118); conditions: MCF7, 10 mM
# [13] = target: T1, [Pyruvate dehydrogenase (acetyl-transferring)] kinase isozyme 1, mitochondrial; conditions: MCF7, 10 mM; remark: listed apart in the source
# [14] = target: T1, [Pyruvate dehydrogenase (acetyl-transferring)] kinase isozyme 1, mitochondrial; conditions: MCF7, 10 mM; remark: listed apart in the source
# [15] = target: T1, [Pyruvate dehydrogenase (acetyl-transferring)] kinase isozyme 1, mitochondrial; conditions: MCF7, 10 mM; remark: listed apart in the source
# [16] = target: T1, [Pyruvate dehydrogenase (acetyl-transferring)] kinase isozyme 1, mitochondrial; conditions: MCF7, 10 mM; remark: listed apart in the source
# [17] = target: T1, [Pyruvate dehydrogenase (acetyl-transferring)] kinase isozyme 1, mitochondrial; assay: Inhibition of PDK1 in human MCF7 cells assessed as increase in oxygen consumption rate at 20 uM after 12 hrs; type: cell-based
# Summary of the method: (§1)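 MCF-7 cells at 2.7×10⁴ cells/well in XF24 plates, attached, then grown 24 h at 37 °C in 5% CO2. Treated 12 h at 5, 10 or 20 µM, rinsed into glycolysis stress-test medium and held 1 h at 37 °C without CO2. OCR, ECAR and PPR then measured on a Seahorse XFe24 analyser. Significance P < 0.05 versus untreated control.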
# [18] = target: T1, [Pyruvate dehydrogenase (acetyl-transferring)] kinase isozyme 1, mitochondrial; assay: Inhibition of PDK1 in human MCF7 cells assessed as decrease in extracellular acidification rate at 20 uM after 12 hrs; type: cell-based; summary of the method: as §1
# [19] = target: T1, [Pyruvate dehydrogenase (acetyl-transferring)] kinase isozyme 1, mitochondrial; assay: Inhibition of PDK1 in human MCF7 cells assessed as decrease in proton production rate at 20 uM after 12 hrs; type: cell-based; summary of the method: as §1
# [20] = target: T1, [Pyruvate dehydrogenase (acetyl-transferring)] kinase isozyme 1, mitochondrial; assay: Inhibition of PDK1 in human MCF7 cells assessed as increase in ratio of oxygen consumption rate to extracellular acidification rate at 20 uM after 12 hrs; type: cell-based; summary of the method: as §1
# MCF7 [21] = assay: Induction of mitochondrial membrane potential depolarization in human MCF7 cells at 60 uM after 12 hrs by TMRM staining-based assay; type: functional, cell-based
# [22] = Cytotoxicity against human MCF10A cells assessed as growth inhibition at 10 uM after 72 hrs by MTT assay relative to control; type: cell-based, MCF-10A; conditions: read-out: GI
# [23] = Cytotoxicity against human MCF10A cells assessed as growth inhibition at 40 uM after 72 hrs by MTT assay relative to control; type: cell-based, MCF-10A; conditions: read-out: GI
# A549 [24] = assay: Cytotoxicity against human A549 cells assessed as growth inhibition at 40 uM after 72 hrs by MTT assay relative to control; type: functional, cell-based
# MCF7 [25] = assay: Cytotoxicity against human MCF7 cells assessed as growth inhibition at 40 uM after 72 hrs by MTT assay relative to control; type: functional, cell-based
# MCF7 [26] = assay: Induction of apoptosis in human MCF7 assessed as early apoptotic cells at 20 uM after 10 hrs by FITC-annexin V/propidium iodide staining-based flow cytometric analysis (reference value: 2.38%); type: functional
# MCF7 [27] = assay: Induction of apoptosis in human MCF7 assessed as late apoptotic cells at 20 uM after 10 hrs by FITC-annexin V/propidium iodide staining-based flow cytometric analysis (reference value: 1.95%); type: functional
# MCF7 [28] = assay: Induction of apoptosis in human MCF7 assessed as necrotic cells at 20 uM after 10 hrs by FITC-annexin V/propidium iodide staining-based flow cytometric analysis (reference value: 1.86%); type: functional
# MCF7 [29] = assay: Induction of apoptosis in human MCF7 assessed as viable cells at 20 uM after 10 hrs by FITC-annexin V/propidium iodide staining-based flow cytometric analysis (reference value: 93.8%); type: functional; conditions: MCF7, 10 h, read-out: Activity
# MCF7 [30] = assay: Cytotoxicity against human MCF7 cells assessed as growth inhibition at 40 uM after 72 hrs by IncuCyte Zoom live cells imaging method; type: functional, cell-based
# [31] = target: T1, [Pyruvate dehydrogenase (acetyl-transferring)] kinase isozyme 1, mitochondrial; assay: Inhibition of recombinant N-terminal 6xHis-SUMO-tagged human PDK1 (29 to 436 residues) expressed in Escherichia coli BL-21 assessed as phosphorylation of RYHGHSMSDP at 50 uM after 30 mins by Kinase-Glo luminescent assay
# Sus scrofa [32] = species: Sus scrofa; assay: Activation of pig heart PDC assessed as production of NADH at 50 uM in presence of ATP
# Summary of the method: (§2)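 Pig heart PDC (80 µg/ml, carrying intrinsic PDK activity) preincubated 40 min at 37 °C in Mops pH 7.20 buffer with NaF, acetyl-CoA, NADH and DTT. Kinase step 3 min at 37 °C with 55 µM ADP and 100 µM ATP, or no ATP. Stopped with ADP/pyruvate. Residual PDC activity then read as NADH formation at 340 nm, 37 °C, in Tris pH 7.8 with TPP, NAD+, pyruvate and CoA.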
# Sus scrofa [33] = species: Sus scrofa; assay: Activation of pig heart PDC assessed as production of NADH at 50 uM in absence of ATP; summary of the method: as §2
# [34] = target: T1, [Pyruvate dehydrogenase (acetyl-transferring)] kinase isozyme 1, mitochondrial; assay: Inhibition of recombinant N-terminal 6xHis-SUMO-tagged human PDK1 (29 to 436 residues) expressed in Escherichia coli BL-21 assessed as activation of PDC at 50 uM
# [35] = target: T1, [Pyruvate dehydrogenase (acetyl-transferring)] kinase isozyme 1, mitochondrial; assay: Inhibition of recombinant N-terminal 6xHis-SUMO-tagged human PDK1 (29 to 436 residues) expressed in Escherichia coli BL-21 assessed as suppression of PDC phosphorylation at S293 at 50 uM after 30 mins by Western blot method
# [36] = target: T1, [Pyruvate dehydrogenase (acetyl-transferring)] kinase isozyme 1, mitochondrial; assay: Inhibition of PDK1 in human MCF7 cells assessed as decrease in lactate production at 20 uM after 12 hrs
# A549 [37] = assay: Cytotoxicity against human A549 cells assessed as growth inhibition at 40 uM after 72 hrs by IncuCyte Zoom live cells imaging method; type: functional, cell-based
inhibition [17],inhibition [18],inhibition [19],inhibition [20],inhibition [31],Activity (Sus scrofa [32]),Activity (Sus scrofa [33]),inhibition [34],Structure (SMILES),Activity (MCF7 [1]) [%],IC50 (A549 [3]) [µM],IC50 (MCF7 [4]) [µM],Activity (MCF7 [21]),"inhibition at 72 h, 10 µM [22] [%]","inhibition at 72 h, 40 µM [23] [%]",growth inhibition (GI) (A549 [24]),growth inhibition (GI) (MCF7 [25]),Activity (MCF7 [26]) [%],Activity (MCF7 [27]) [%],Activity (MCF7 [28]) [%],viability at 20 µM (MCF7 [29]) [%],also measured
–,–,–,–,–,–,–,–,O=C([O-])C(Cl)Cl.[Na+] [SODIUM DICHLOROACETATE],77.7,23600,12400,–,–,–,–,–,–,–,–,–,"Activity (MCF7 [2]): 69%; inhibition at 72 h, 20 µM [5]: 3.42%; inhibition at 72 h, 10000 µM [6]: 41.1%; Activity (MCF7 [7]): 3.64%; Activity (MCF7 [8]): 9.94%; Activity (MCF7 [9]): 3.09%; viability at 10000 µM (MCF7 [10]): 83.3%; Activity (Sus scrofa [11]): Active; inhibition [12]: Active; inhibition [13]: Active; inhibition [14]: Active; inhibition [15]: Active; inhibition [16]: Active"
Active,Active,Active,Active,Active,inactive,Active,Active,O=C(Nc1c(Cl)ncnc1Cl)C(Cl)Cl,60.1,28.4,19.3,Active,4.91,42.4,Active,Active,4.84,10.6,3.91,80.7,growth inhibition (GI) (MCF7 [30]): Active; inhibition [35]: Active; inhibition [36]: Active
Active,Active,Active,Active,Active,inactive,Active,Active,Cc1nc(Cl)c(NC(=O)C(Cl)Cl)c(Cl)n1,68.6,26,22.9,Active,7.57,41.6,Active,Active,4.43,9.87,2.7,83,growth inhibition (GI) (A549 [37]): Active; inhibition [35]: Active; inhibition [36]: Active
